Experimental data: ChEMBL document CHEMBL5325427
≈ marks a conversion by molar mass, not a printed value. Calls of active or inactive are those of the source. The rule behind the calls is not given here.

Assays:
[1] = Permeability of the compound across apical to basolateral side in human Caco-2 cells at pH 6.5 to 7.4; type: ADME, cell-based; details: Caco-2, pH 6.5, read-out: permeability
How it was run: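 Caco-2 cells (0.5 × 10^6/well) were grown 7 days on collagen-coated transwell filters. Compound was dosed at 50, 75 and 100 μM input in 1% DMSO/HBSS, apical pH 6.5 and basolateral pH 7.4. Samples were taken every 30 min for 2 h in duplicate and quantified by LC/MS/MS. Papp was calculated from receiver concentration, time, area and mid-point donor and receiver concentrations. Monolayer integrity required fluorescein Papp below 1.5 × 10−6 cm/s.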

[2] = Toxicity in Balb/c mouse assessed as reduction in platelet population at 25 mg/kg; type: organism-based; details: in vivo
Vero C1008 = assay: Cytotoxicity against African green monkey Vero E6 cells measured after 72 hrs by crystal violet staining based analysis; type: toxicity, cell-based; details: chlorocebus sabaeus, vero c1008, 72 h
How it was run: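 Vero-E6 cells were seeded at 3 × 10^5 cells/mL, grown 24 h at 37 °C with 5% CO2, then given graded compound concentrations in triplicate for 72 h. Stocks were made in 10% DMSO in DMEM. Cells were fixed in 10% formalin, stained with 0.1% crystal violet, dissolved in methanol and read at A570. CC50 was taken by nonlinear regression of log concentration versus normalised response against untreated cells.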

[3] = Toxicity in Balb/c mouse assessed as effect on gamma GT at 12.5 to 25 mg/kg; type: organism-based; details: in vivo, dose 12.5-25 mg/kg
How it was run: (§1)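 Female Balb/c mice were randomised to vehicle (0.5% DMSO in PBS) or 12.5 or 25 mg/kg intraperitoneally daily for 14 days, then followed 12 days after treatment. Body weight, haematology and blood chemistry were compared with vehicle controls; n = 3–5.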

SARS-CoV-2 [4] = assay: Antiviral activity against SARS- CoV-2 infected in Vero E6 cells assessed as virucidal activity pretreated with cells for 24 hrs followed by viral infection for 1 hr and measured after 1 hr by plaque assay relative to control; type: functional, Severe acute respiratory syndrome coronavirus 2; details: time 26 hrs
[5] = Toxicity in Balb/c mouse assessed as effect on AST at 12.5 to 25 mg/kg; type: organism-based; details: in vivo, dose 12.5-25 mg/kg; how it was run: as §1
[6] = Toxicity in Balb/c mouse assessed as histological changes in heart by measuring toxicity score at 12.5 to 25 mg/kg by H and E staining based analysis; type: organism-based; details: in vivo, dose 12.5-25 mg/kg
How it was run: (§2)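 After the 14-day daily intraperitoneal dosing (12.5 or 25 mg/kg, female Balb/c), liver, kidney, spleen, heart and lung were fixed 24 h in 10% neutral-buffered formalin and paraffin-embedded. Sections of 4 μm were stained with H&E. Lesions were scored nil 0, mild 1, moderate 2, severe 3.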

[7] = test system: Middle East respiratory syndrome-related coronavirus; assay: Antiviral activity against MERS-CoV NRCE-HKU270 infected in Vero E6 cells assessed as inhibition of viral growth; type: functional, organism-based; details: NRCE-HKU270, Vero C1008
SARS-CoV-2 [8] = assay: Antiviral activity against SARS CoV-2 infected in human Caco-2 cells assessed as reduction in IL-6 expression at 20 ug/ml preincubated with cells for 24 hrs followed by viral infection and measured after 3 to 12 hrs by real-time PCR assay; type: functional, organism-based; details: Severe acute respiratory syndrome coronavirus 2, dose 20.0 µg/ml, time lower 27.0 hrs, time upper […]
SARS-CoV-2 [9] = assay: Antiviral activity against SARS CoV-2 infected in human Caco-2 cells assessed as reduction in OAS1 expression at 20 ug/ml preincubated with cells for 24 hrs followed by viral infection and measured after 3 to 12 hrs by real-time PCR assay; type: functional, organism-based; details: Severe acute respiratory syndrome coronavirus 2, dose 20.0 µg/ml, time lower 27.0 hrs, time upper […]
[10] = Toxicity in Balb/c mouse assessed as histological changes in kidney by measuring toxicity score at 12.5 to 25 mg/kg by H and E staining based analysis; type: organism-based; details: in vivo, dose 12.5-25 mg/kg; how it was run: as §2
[11] = Toxicity in Balb/c mouse assessed as effect on body weight loss at 25 to 100 mg/kg, ip administered as single dose measured upto 15 days; type: organism-based; details: in vivo, 360 h, dose 25-100 mg/kg, time < 15 day
[12] = target: Replicase polyprotein 1ab (Severe acute respiratory syndrome coronavirus 2, UniProt P0DTD1); assay: Inhibition of recombinant SARS CoV-2 PL protease incubated for 2 hrs followed by substrate addition and measured after 1 hr by fluorescence based analysis
[13] = Toxicity in Balb/c mouse assessed as histological changes in spleen by measuring toxicity score at 12.5 to 25 mg/kg by H and E staining based analysis; type: organism-based; details: in vivo, dose 12.5-25 mg/kg
[14] = Toxicity in Balb/c mouse assessed as effect on ALP at 12.5 to 25 mg/kg; type: organism-based; details: in vivo, dose 12.5-25 mg/kg; how it was run: as §1
SARS-CoV-2 [15] = assay: Antiviral activity against SARS- CoV-2 infected in Vero E6 cells assessed as viral replication pretreated with cells for 24 hrs followed by viral infection for 1 hr and measured after 1 hr by plaque assay relative to control; type: functional, Severe acute respiratory syndrome coronavirus 2; details: time 26 hrs
[16] = Toxicity in Balb/c mouse assessed as change in histological variation in kidney at 12.5 to 25 mg/kg by H and E staining based analysis; type: organism-based; details: in vivo, dose 12.5-25 mg/kg; how it was run: as §2
[17] = Toxicity in Balb/c mouse assessed as histological changes in lung by measuring toxicity score at 12.5 to 25 mg/kg by H and E staining based analysis; type: organism-based; details: in vivo, dose 12.5-25 mg/kg; how it was run: as §2
SARS-CoV-2 [18] = assay: Antiviral activity against SARS CoV-2 infected in human Caco-2 cells assessed as reduction in INF-alpha expression at 20 ug/ml preincubated with cells for 24 hrs followed by viral infection and measured after 1 to 3 hrs by real-time PCR assay; type: functional, organism-based; details: Severe acute respiratory syndrome coronavirus 2, dose 20.0 µg/ml, time 25-28 hrs
SARS-CoV-2 [19] = assay: Antiviral activity against SARS- CoV-2 infected in Vero E6 cells assessed as viral adsorption pretreated with cells for 24 hrs followed by viral infection and measured after 1 hr by crystal violet staining based analysis relative to control; type: functional, Severe acute respiratory syndrome coronavirus 2; details: time 25 hrs
[20] = Toxicity in Balb/c mouse assessed as histological changes in liver by measuring toxicity score at 25 mg/kg by H and E staining based analysis; type: organism-based; details: in vivo; how it was run: as §2
SARS-CoV-2 [21] = assay: Antiviral activity against SARS CoV-2 HCoV-19/Egypt/NRC-1/2020 infected in human Caco-2 cells assessed as reduction in viral ORFb1 RNA expression at 20 ug/ml pre-infected with virus for 1 hr followed by cell addition for 1 hr and measured after 1 to 12 hrs by RT-PCR analysis; type: functional, organism-based; details: Severe acute respiratory syndrome coronavirus 2, dose 20.0 µg/ml, time 3-14 hrs
SARS-CoV-2 [22] = assay: Antiviral activity against SARS CoV-2 HCoV-19/Egypt/NRC-1/2020 infected in human Caco-2 cells assessed as reduction in spike RNA expression at 20 ug/ml pre-infected with virus for 1 hr followed by cell addition for 1 hr and measured after 6 to 12 hrs by RT-PCR analysis; type: functional, organism-based; details: Severe acute respiratory syndrome coronavirus 2, dose 20.0 µg/ml, time 8-14 hrs
[23] = Toxicity in Balb/c mouse assessed as change in histological variation in heart at 12.5 to 25 mg/kg by H and E staining based analysis; type: organism-based; details: in vivo, dose 12.5-25 mg/kg; how it was run: as §2
[24] = Toxicity in Balb/c mouse assessed as effect on urea at 12.5 to 25 mg/kg; type: organism-based; details: in vivo, dose 12.5-25 mg/kg; how it was run: as §1

With `COc1ccc2[nH]c3c(c2c1)C[C@]1(OC)CC[C@H]2c4[nH]c5ccccc5c4CCN2[C@@H]1C3` the Papp A→B [1] was 5.9 ×10⁻⁶ cm/s, the Activity [2] was “Non-Toxic” and the CC50 (Vero C1008) was 55.63 µg/mL (≈ 130 µM). For the same molecule, the Activity [3] was “Non-Toxic”, the Activity (SARS-CoV-2 [4]) was >90% and the Activity [5] was “Non-Toxic”. The Activity [6] was 0, the IC50 [7] was 6.21 µg/mL (≈ 14.5 µM) and the Activity (SARS-CoV-2 [8]) was “Active”. The Activity (SARS-CoV-2 [9]) was “Active”, the Activity [10] was 0 and the Activity [11] was “Non-Toxic”. For the same molecule, the IC50 [12] was 91.2 nM, the Activity [13] was 0 and the Activity [14] was “Non-Toxic”. For the same molecule, the Activity (SARS-CoV-2 [15]) was 8.5%, the Activity [16] was “Non-Toxic” and the Activity [17] was 0. The Activity (SARS-CoV-2 [18]) was “Active”, the Activity (SARS-CoV-2 [19]) was 2.5% and the Activity [20] was 0. The Activity (SARS-CoV-2 [21]) was “Active”, the Activity (SARS-CoV-2 [22]) was “Active” and the Activity [23] was “Non-Toxic”. For the same molecule, the Activity [24] was “Non-Toxic”.
